Reference: ChEMBL document CHEMBL1135531, “Cardiovascular characterization of [1,4]thiazino[3,4-c][1,2,4]oxadiazol-1-one derivatives: selective myocardial calcium channel modulators” (J Med Chem, 2002)

Columns and labels:
Cavia porcellus [1] = species: Cavia porcellus; assay: Effective drug concentration for negative inotropic activity was determined; Range is from 1.35-2.05 (10e-6 M); type: functional, organism-based
Summary of the method: (§1)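 Left atria from female guinea pigs (300-400 g) in Tyrode PSS, pH 7.4, 95% O2/5% CO2, 35 °C. Driven at 1 Hz with 0.6-0.8 ms pulses at about 50% threshold voltage; isometric force recorded. Cumulative 0.1-100 µM in DMSO (≤0.3% in bath), each added at steady state. EC50 by Probit log concentration-response analysis (n = 6-8), not calculated when maximum effect <50%.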

Cavia porcellus [2] = species: Cavia porcellus; assay: Negative inotropic activity in isolated guinea pig left atrium.; type: functional, Cardiac atrium
Cavia porcellus [3] = species: Cavia porcellus; assay: Percent inhibition of calcium-induced contraction on K+-depolarized guinea-pig aortic strip at 5 x 10 e-5M; type: functional; conditions: Aorta
Cavia porcellus [4] = species: Cavia porcellus; assay: Negative chronotropic activity in isolated guinea pig right atrium.; type: functional, Cardiac atrium
Cavia porcellus [5] = species: Cavia porcellus; assay: Effective drug concentration for negative inotropic activity was determined; Range is from 0.41-0.72 (10e-6 M); type: functional; summary of the method: as §1
Cavia porcellus [6] = species: Cavia porcellus; assay: Effective drug concentration for negative inotropic activity was determined; Range is from 0.55-0.93 (10e-6 M); type: functional; summary of the method: as §1
Cavia porcellus [7] = species: Cavia porcellus; assay: Effective drug concentration for negative inotropic activity was determined; Range is from 0.43-0.56 (10e-6 M); type: functional; summary of the method: as §1
Cavia porcellus [8] = species: Cavia porcellus; assay: Effective drug concentration for negative inotropic activity was determined; Range is from 1.03-1.45 (10e-6 M); type: functional; summary of the method: as §1
Cavia porcellus [9] = species: Cavia porcellus; assay: Effective drug concentration for negative inotropic activity was determined; Range is from 0.23-0.43 (10e-6 M); type: functional; summary of the method: as §1
Cavia porcellus [10] = species: Cavia porcellus; assay: Effective drug concentration for negative inotropic activity was determined; Range is from 1.34-2.19 (10e-6 M); type: functional, organism-based; summary of the method: as §1
Cavia porcellus [11] = species: Cavia porcellus; assay: Effective drug concentration for negative inotropic activity was determined; Range is from 1.02-1.98 (10e-6 M); type: functional; summary of the method: as §1
Cavia porcellus [12] = species: Cavia porcellus; assay: Effective drug concentration for negative inotropic activity was determined; Range is from 0.65-1.05 (10e-6 M); type: functional; summary of the method: as §1
Cavia porcellus [13] = species: Cavia porcellus; assay: Effective drug concentration for negative inotropic activity; Range is from 0.41-0.65 (10e-6 M); type: functional; summary of the method: as §1
Cavia porcellus [14] = species: Cavia porcellus; assay: Effective drug concentration for negative inotropic activity was determined; Range is from 0.18-0.30 (10e-6 M); type: functional; summary of the method: as §1
Cavia porcellus [15] = species: Cavia porcellus; assay: Effective drug concentration for negative inotropic activity; type: functional; summary of the method: as §1
Cavia porcellus [16] = species: Cavia porcellus; assay: Effective drug concentration for negative inotropic activity was determined; Range is from 2.35-3.10 (10e-6 M); type: functional; summary of the method: as §1
Cavia porcellus [17] = species: Cavia porcellus; assay: Effective drug concentration for negative inotropic activity was determined; Range is from 0.46-0.92 (10e-6 M); type: functional; summary of the method: as §1
Cavia porcellus [18] = species: Cavia porcellus; assay: Effective drug concentration for negative inotropic activity was determined; Range is from 1.35-2.23 (10e-6 M); type: functional, organism-based; summary of the method: as §1
Cavia porcellus [19] = species: Cavia porcellus; assay: Effective drug concentration for negative inotropic activity was determined; Range is from 3.67-4.52 (10e-6 M); type: functional, organism-based; summary of the method: as §1
Cavia porcellus [20] = species: Cavia porcellus; assay: Effective drug concentration for negative inotropic activity was determined; Range is from 0.61-0.85 (10e-6 M); type: functional; summary of the method: as §1
Cavia porcellus [21] = species: Cavia porcellus; assay: Effective drug concentration for negative inotropic activity was determined; Range is from 1.67-2.83 (10e-6 M); type: functional, organism-based; summary of the method: as §1
Cavia porcellus [22] = species: Cavia porcellus; assay: Effective drug concentration for negative inotropic activity was determined; Range is from 5.99-7.13 (10e-6 M); type: functional, organism-based; summary of the method: as §1
Cavia porcellus [23] = species: Cavia porcellus; assay: Effective drug concentration for negative inotropic activity was determined; Range is from 0.53-0.64 (10e-6 M); type: functional; summary of the method: as §1
Cavia porcellus [24] = species: Cavia porcellus; assay: Effective drug concentration for negative inotropic activity was determined; Range is from 0.70-0.85 (10e-6 M); type: functional
Cavia porcellus [25] = species: Cavia porcellus; assay: Effective drug concentration (EC30) for negative chronotropic activity was determined; Range is from 0.064-0.075 (10e-6 M); type: functional

SMILES | Decrease (Cavia porcellus [2]) | inhibition at 50 µM (Cavia porcellus [3]) | Decrease (Cavia porcellus [4]) | other results
CC1=CSC(O)(c2ccc([N+](=O)[O-])cc2)c2noc(=O)n21 (centres undefined) | 73% | 19% | 16% | EC50 (Cavia porcellus [1]): 1.65 µM
COc1ccc(C2(O)SC=C(C)n3c2noc3=O)cc1 (centres undefined) | 76% | 18% | 12% | EC50 (Cavia porcellus [5]): 0.52 µM
CC1=CSC(O)(c2ccc(C#N)cc2)c2noc(=O)n21 (centres undefined) | 76% | 13% | 30% | EC50 (Cavia porcellus [6]): 0.76 µM
COc1cccc(C2(O)SC=C(C)n3c2noc3=O)c1 (centres undefined) | 86% | 10% | 16% | EC50 (Cavia porcellus [7]): 0.49 µM
CC1=CSC(O)(c2ccc(F)cc2)c2noc(=O)n21 (centres undefined) | 74% | 8% | 10% | EC50 (Cavia porcellus [8]): 1.21 µM
CC1=CSC(O)(c2ccc(Br)cc2)c2noc(=O)n21 (centres undefined) | 97% | 12% | 18% | EC50 (Cavia porcellus [9]): 0.32 µM
CC1=Cn2c(noc2=O)C(O)(c2ccc(Cl)cc2)S1 (centres undefined) | 71% | 15% | 11% | EC50 (Cavia porcellus [10]): 1.72 µM
CC1=C(C)n2c(noc2=O)C(O)(c2ccc(Cl)cc2)S1 (centres undefined) | 70% | 28% | 19% | EC50 (Cavia porcellus [11]): 1.42 µM
CC1=CSC(O)(c2ccc(Cl)cc2)c2noc(=O)n21 (centres undefined) | 80% | 26% | 18% | EC50 (Cavia porcellus [12]): 0.8 µM
O=c1onc2n1-c1ccccc1SC2(O)c1ccc(Cl)cc1 (centres undefined) | 94% | 40% | 21% | EC50 (Cavia porcellus [13]): 0.52 µM
CC1=CSC(O)(c2ccccc2)c2noc(=O)n21 (centres undefined) | 95% | 4% | 14% | EC50 (Cavia porcellus [14]): 0.23 µM
CC1=CSC(OCC(C)C)(c2ccc(Cl)cc2)c2noc(=O)n21 (centres undefined) | 83% | 37% | 15% | EC50 (Cavia porcellus [15]): 0.56 µM
COC1(c2ccc(Cl)cc2)SC=C(C)n2c1noc2=O (centres undefined) | 62% | 14% | 22% | EC50 (Cavia porcellus [15]): 1.54 µM
CC1=CSC(O)(c2ccc(-c3ccccc3)cc2)c2noc(=O)n21 (centres undefined) | 71% | 9% | 18% | EC50 (Cavia porcellus [16]): 2.65 µM
CC1=CSC(O)(c2cccc(Cl)c2)c2noc(=O)n21 (centres undefined) | 88% | 17% | 34% | EC50 (Cavia porcellus [17]): 0.65 µM
CC1=CSC(O)(c2cccc([N+](=O)[O-])c2)c2noc(=O)n21 (centres undefined) | 68% | 19% | 13% | EC50 (Cavia porcellus [18]): 1.76 µM
O=c1onc2n1C=CSC2(O)c1ccc(Cl)cc1 (centres undefined) | 78% | 10% | 7% | EC50 (Cavia porcellus [19]): 4.07 µM
CC1=CSC(O)(c2cccc(C)c2)c2noc(=O)n21 (centres undefined) | 89% | 12% | 10% | EC50 (Cavia porcellus [20]): 0.72 µM
CC1=CSC(O)(c2cccc(C(F)(F)F)c2)c2noc(=O)n21 (centres undefined) | 96% | 37% | 20% | EC50 (Cavia porcellus [21]): 2.17 µM
O=c1onc2n1C=CSC2(O)c1ccccc1 (centres undefined) | 74% | 11% | 14% | EC50 (Cavia porcellus [22]): 6.58 µM
CC1=CSC(O)(c2ccc(C)cc2)c2noc(=O)n21 (centres undefined) | 82% | 5% | 13% | EC50 (Cavia porcellus [23]): 0.57 µM
COc1ccc([C@@H]2Sc3ccccc3N(CCN(C)C)C(=O)[C@@H]2OC(C)=O)cc1 [DILTIAZEM] | 78% | 88% | 94% | EC50 (Cavia porcellus [24]): 0.79 µM; EC30 (Cavia porcellus [25]): 0.07 µM
